Data taken from ChEMBL document CHEMBL1138917, “FK506-binding protein ligands: structure-based design, synthesis, and neurotrophic/neuroprotective properties of substituted 5,5-dimethyl-2-(4-thiazolidine)carboxylates” (2006).
Active and inactive are the calls of the source. The rule behind the calls is not given here.

Tests used:
[1] = target: T1, Peptidyl-prolyl cis-trans isomerase FKBP4 (Homo sapiens) (UniProt Q02790); test: Increase in neurite outgrowth in chick embryo dorsal root ganglion at 1 pM in presence of NGF; assay type: functional, tissue-based; settings: Gallus gallus, target entry is the homologue from another species
T1 sequence (whole entry): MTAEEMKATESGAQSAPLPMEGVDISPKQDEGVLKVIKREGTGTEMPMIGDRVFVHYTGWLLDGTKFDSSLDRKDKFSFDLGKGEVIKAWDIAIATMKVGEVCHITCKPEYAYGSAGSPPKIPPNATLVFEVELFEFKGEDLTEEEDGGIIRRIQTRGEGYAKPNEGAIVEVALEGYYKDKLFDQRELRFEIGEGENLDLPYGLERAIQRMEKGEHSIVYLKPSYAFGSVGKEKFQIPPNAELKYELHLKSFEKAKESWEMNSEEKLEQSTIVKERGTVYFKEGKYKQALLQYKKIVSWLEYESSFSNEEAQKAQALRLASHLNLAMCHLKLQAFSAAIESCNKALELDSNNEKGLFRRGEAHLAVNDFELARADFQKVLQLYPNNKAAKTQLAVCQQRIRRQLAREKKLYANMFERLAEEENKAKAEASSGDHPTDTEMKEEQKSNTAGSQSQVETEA
Outline: (§1)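 DRGs from 8-day chick embryos, on rat tail collagen-coated flasks, 5-6 per flask; after 1 h attachment at 37 °C, 5% CO2, treated with compound plus 0.15 ng/mL NGF in DMEM for 48 h. DMSO stock 1 mM, final DMSO below 10^-7 M. Phase-contrast scoring of neurite number and length, averaged over 15-18 ganglia; NGF-only controls; one-way ANOVA with Student-Newman-Keuls.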

[2] = target: T1, Peptidyl-prolyl cis-trans isomerase FKBP4 (Homo sapiens); test: Increase in neurite outgrowth in chick embryo dorsal root ganglion at 100 pM in presence of NGF; assay type: functional, tissue-based; settings: Gallus gallus, target entry is the homologue from another species; outline: as §1
[3] = target: T1, Peptidyl-prolyl cis-trans isomerase FKBP4 (Homo sapiens); test: Increase in neurite outgrowth in chick embryo dorsal root ganglion in presence of NGF; assay type: functional, tissue-based; settings: Gallus gallus, target entry is the homologue from another species; outline: as §1
[4] = target: T1, Peptidyl-prolyl cis-trans isomerase FKBP4 (Homo sapiens); test: Decrease in neurite outgrowth in chick embryo dorsal root ganglion at 1 nM in presence of NGF; assay type: functional, tissue-based; settings: Gallus gallus, target entry is the homologue from another species; outline: as §1
[5] = test system: Mus musculus; test: Neuroprotective activity against 6-OHDA-induced Kunming mouse peripheral sympathetic nerve injury measured as norepinephrine content in submandibular gland at 10 mg/kg, sc; assay type: functional; settings: route subcutaneous
Outline: (§2)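 Adult female Kunming mice, 22 g, lesioned with 6-OHDA 8 mg/kg i.p.; compound given s.c. 4 h before lesion and daily for 4 further days; vehicle controls. Killed 2 weeks after last dose; both submandibular glands weighed and homogenized with 3,4-dihydroxybenzylamine internal standard, centrifuged 30 min; norepinephrine in supernatant by HPLC-ECD, µg/g wet weight; mean ± SEM.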

[6] = target: T1, Peptidyl-prolyl cis-trans isomerase FKBP4 (Homo sapiens); test: Increase in neurite outgrowth in chick embryo dorsal root ganglion in absence of NGF; assay type: functional, tissue-based; settings: Gallus gallus, target entry is the homologue from another species
[7] = test system: Mus musculus; test: Neuroprotective activity against 6-OHDA-induced Kunming mouse peripheral sympathetic nerve injury measured as norepinephrine content in submandibular gland at 2 mg/kg, sc; assay type: functional; settings: route subcutaneous; outline: as §2

Row | SMILES | Activity [1] | Activity [2] | also measured
1 | CCCCCCC(=O)C(=O)N1[C@H](C(=O)OCCc2ccccc2Cl)CSC1(C)C | Active | Active | 
2 | C=CCCCCCCCCOC(=O)[C@@H]1CSC(C)(C)N1C(=O)C(=O)C(C)(C)C | Active | Active | 
3 | CC(C)(C)C(=O)C(=O)N1[C@H](C(=O)OCCCc2ccccc2)CSC1(C)C | Active | Active | 
4 | C=CC[C@@H]1/C=C(\C)C[C@H](C)C[C@H](OC)[C@H]2O[C@@](O)(C(=O)C(=O)N3CCCC[C@H]3C(=O)O[C@H](/C(C)=C/[C@@H]3CC[C@@H](O)[C@H](OC)C3)[C@H](C)[C@@H](O)CC1=O)[C@H](C)C[C@@H]2OC [TACROLIMUS ANHYDROUS] |  |  | Activity [7]: 2.33 µg/g
5 | CCCCCCC(=O)C(=O)N1[C@H](C(=O)OCCCc2ccccc2)CSC1(C)C | Active | Active | 

More lines, main results first:

Row | Activity [1] | Activity [2] | SMILES | also measured
6 | Active | Active | CC(C)(C)C(=O)C(=O)N1[C@H](C(=O)OCCCc2cccnc2)CSC1(C)C | Activity [3]: Dose-dependent effect; Activity [4]: Active; Activity [5]: 2.31 µg/g; Activity [6]: inactive
7 | Active | Active | CCC(C)(C)C(=O)C(=O)N1[C@H](C(=O)OC/C=C/c2ccccc2)CSC1(C)C | 
